The text below walks through data of PubChem BioAssay AID504490 (NMMLSC, 2011).

In all, about 340,000 compounds went through this assay and about 1,100 (0.32%) were called active. The entries come from a sample that favours actives as a whole. Values without a mark were called inactive.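 Rule for the calls: active = inhibition above a set limit, near 3 SD of compounds lacking own fluorescence (cut at about 54% in these data); inactive = the rest.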

The assay concerns beta-arrestin 1 C-terminal peptide binding to AP2 beta2-adaptin appendage (human). In words: blockers of arrestin peptide association with AP2 adaptin – biochemical, GPCR trafficking, flow cytometry, primary screen (AID 504490).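 Note: plate controls were DMSO wells for no effect and 5 µM unlabelled arrestin peptide for full effect.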 The following applies: FITC-arrestin peptide / GST-AP2 beads, at 10 µM, active compounds read high, AP2 beta2 appendage carries R879A mutation. The essentials:
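Assay system: GST-AP2 R879A bound to glutathione beads, E. coli-expressed; Medium: PBS with 0.05% Tween 20 and 0.1% BSA; Also added: fluorescein-tagged arrestin peptide at 50 nM final; Timing: 12 min plus 1 h, RT; Measured by: flow cytometry, FL1 (488/535 nm); Evaluation: percent drop in bead-associated FITC signal.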
Usually inhibition stands for the relative decrease from the control value, in per cent. On to `C[C@@H]1CC[C@@]2(OC1)O[C@H]1C[C@H]3[C@@H]4CC=C5C[C@@H](O)[C@H](O)C[C@]5(C)C4CC[C@]3(C)[C@H]1[C@@H]2C` (stereo not given in full), for which the inhibition is 26.8%. As for `N#Cc1ccc(-c2ccc(Cl)cc2)nc1Oc1ccc(F)cc1`, the inhibition was -5.52%. With `CC12COC3(C(=O)Nc4ccc(Cl)cn4)CC1CCC32C` (stereo not given), the inhibition was 1.37%.

Take `CCc1ccccc1N(CC(=O)NCC1CCCO1)C(=O)CCC(=O)Nc1nccs1` (stereo not given): the inhibition is -16.6%. Consider `Cc1ccc(S(=O)(=O)N2CCCCC2)cc1NC(=O)c1cccnc1`, for which the inhibition was 65.4% (active). As for `O=C(CSc1nnc(-c2ccncc2)n1C1CCCCC1)Nc1ccccc1`, the figure is 0.57%; as for `NS(=O)(=O)c1ccc(CCNC(=O)CNC(=O)Cc2ccccc2)cc1`, 3.4%; as for `COc1ccc(/C=C2\SC(=S)N(CCC(=O)Nc3ccccn3)C2=O)cc1OC`, 73.7% (active). Consider `O=c1[nH]n2c(-c3ccccc3)nc(O)c2c2ccccc12`, for which the inhibition was -0.17%. Turning to `C/C(=N\Nc1ccc([N+](=O)[O-])cc1)c1ccc(-n2nncc2C(C)(C)C)cc1`, the inhibition is 93.7% (active). For the compound `CC(C)(C)c1ccc(C(=O)NCCn2c(N)c(C#N)c3nc4ccccc4nc32)cc1`, the inhibition was 94.7% (active). As for `CCOc1ccc(-n2c(SCC(N)=O)nnc2-c2ccco2)cc1`, the inhibition was -5.91%.

`Cc1ccc(C)c(NC(=S)NNC(=S)Nc2ccc(C(C)C)cc2)c1`: the inhibition is 60.6% (active). Under `COC(=O)C1=C(C)N(C)C(C)=C(C(=O)OC)C1c1cccc(Br)c1` stands -3.12%; under `CCOc1ccccc1C1CC(c2ccc(Cl)cc2)Nc2nc(N)nn21` (stereo not given), 10.8%; under `Cc1cc(C)cc(Oc2nc3c(C)cccn3c(=O)c2/C=C(\C#N)C(=O)NC2CCS(=O)(=O)C2)c1` (stereo not given), 77.2% (active). With `CCc1ccccc1OCC(=O)Nc1ccc(C)c(S(=O)(=O)N2CCCCCC2)c1`, the inhibition was 10.8%. As for `O=C(Nc1nc(-c2ccco2)c(-c2ccco2)s1)c1ccco1`, the figure is 8.21%; as for `Cn1ccsc1=NC(=O)c1cc(S(=O)(=O)N2CCOCC2)ccc1Cl`, -5.18%. As to `CCc1noc(C)c1C(=O)N1CCCC(N2CCN(c3ccc(F)cc3)CC2)C1` (stereo not given), the inhibition was 7.14%. As for `CCOc1ccccc1Nc1ccc(C(=O)O)cc1[N+](=O)[O-]`, the figure is 35.8%.

`CCCCN(CC)CCNC(=O)CCNC(=O)Cn1ccc2ccccc2c1=O`: the inhibition was 1.19%. On to `CN1C(=O)/C(=C/c2ccco2)SC1=Nc1cccc(C(=O)O)c1`, for which the inhibition is 62.3% (active).

Regarding `O=C(CN1C(=O)COc2ccc(Cl)cc21)Nc1ccc(N2CCOCC2)cc1`, the inhibition was 3.15%.

Consider `NC(=O)C1CCN(C(=O)CC2C(=O)NCCN2Cc2cccc(Oc3ccccc3)c2)CC1` (stereo not given), for which the inhibition was 68.5% (active). As for `COc1cccc(/C=C2/SC(=S)N(CC(=O)NC3C=CS(=O)(=O)C3)C2=O)c1` (stereo not given), the inhibition is -14%.

As for `O=C(CNC(=O)c1ccc(Br)o1)Nc1ccccc1`, the inhibition is 7.78%. `CCC1(C(=O)c2ccccc2)C(c2cccc([N+](=O)[O-])c2)C1(C(=O)OC)C(=O)OC` (stereo not given): the inhibition was -3.23%. For the compound `Cc1cccc(NC(=O)c2ccc([N+](=O)[O-])o2)c1`, the inhibition is 5.65%. Under `CCOC(=O)c1ccc(NC(=S)N2CCN(c3ccccn3)CC2)cc1` stands -3.13%; under `Cc1ccc(NC(=O)CN2CCC3(O)CCCCC3C2c2ccc3c(c2)OCO3)c(C)c1` (stereo not given), 1.75%; under `O=C(O)c1ccccc1NC(=S)NC(NC(=O)c1ccccc1[N+](=O)[O-])C(Cl)(Cl)Cl` (stereo not given), 0.7%.

`O=C1NC(=O)C(CCc2ccccc2)(c2ccccc2)N1` (stereo not given): the inhibition is -9.95%. For `CCOC(=O)C(CO)NC(=O)C1(NC(C)=O)CCCC1` (stereo not given), the inhibition was 2.61%. Consider `COc1ccc([C@H]2CC(=O)C=C(c3ccc(C)cc3)C2)cc1`, for which the inhibition was 18.7%. As for `N#CCCN(C(=O)COC(=O)c1ccc(S(=O)(=O)N2CCCCCC2)cc1)c1ccccc1`, the figure is -3.59%. As to `CC(=O)NC(C)c1nc2ccccc2n1Cc1ccccc1F` (stereo not given), the inhibition was -8.31%. `COC(=O)[C@H](C(C)C)n1c(C)c(C(C)=O)c(C(C)=O)c1C`: the inhibition was -0.72%. Under `CN1CCN(c2ccc(NC(=O)c3cc(Cl)c4c(c3)OCCO4)cc2)CC1` stands 30.2%; under `CC(NC(=O)C(=O)N/N=C/c1ccc(Cl)cc1)c1ccccc1` (stereo not given), 6.57%. Consider `CCNc1c(NS(=O)(=O)c2ccc(C3CCCCC3)cc2)c(=O)oc2ccccc12`, for which the inhibition was 27.9%. On to `COCC(C)OC(=O)c1c(N)n(CCCN2CCOCC2)c2nc3ccccc3nc12` (stereo not given), for which the inhibition is -8.22%. With `O=CN1CCN(C(=O)c2ccc3c(c2)OCO3)CC1`, the inhibition was -7.77%. For `CCC(C(=O)OC)n1cnc2c(oc3ccccc32)c1=O` (stereo not given), the inhibition is 54.6% (active). Under `CCOc1ccc(-c2nnc(-c3ccco3)o2)cc1` stands 55% (active); under `COc1cc(Cl)ccc1OCc1cc(C(=O)N(C)CCc2c(C)n[nH]c2C)no1`, -14.3%; under `CC(Sc1ncnc2c1cnn2-c1ccccc1)C(=O)Nc1ccc(N2CCOCC2)cc1` (stereo not given), 52.7%. Take `CC(=O)Nc1ccc(NC(=O)CN2C(=O)COc3ccc(S(=O)(=O)N4CCCCC4)cc32)cc1`: the inhibition was -9.58%. Turning to `CC(C)Cn1c(N)c(C(=O)COC(=O)CN2C(=O)C3CC=CCC3C2=O)c(=O)n(C)c1=O` (stereo not given), the inhibition was 1.01%.

Take `CN(C)c1ccc(NC(=O)c2ccncc2)c2ccccc12`: the inhibition is 57.2% (active). For `CCc1cccc2c(C=C(C#N)C#N)cn(CC(=O)N3CCCCC3)c12`, the inhibition was 9.35%.

Regarding `COC(=O)C1CC2=C(CC(C)(C)CC2=O)N(c2ccccc2)C1=O` (stereo not given), the inhibition is 54.1% (active). As for `COc1ccc(Br)cc1CN(C)CC(=O)Nc1cc(Cl)cc(Cl)c1`, the inhibition is 4.23%.

With `COc1cc(C2/C(=C(\O)c3ccc4c(c3)CC(C)O4)C(=O)C(=O)N2c2nnc(C)s2)cc(OC)c1OC` (stereo not given), the inhibition was 18.6%. On to `Cc1ccc(C(=O)CN2C(=O)NC3(CCOc4ccccc43)C2=O)s1` (stereo not given), for which the inhibition is -5.1%. As for `O=C(COc1ccc(F)cc1Br)NCC1COc2ccccc2O1` (stereo not given), the figure is 0.24%. Take `Cn1c(N)c(C(=O)COC(=O)c2ccc3ccccc3c2)c(=O)n(C)c1=O`: the inhibition was 7.54%.

Turning to `O=C(NCc1ccco1)c1ccc(CS(=O)(=O)Cc2ccc(F)cc2)o1`, the inhibition is 97% (active).

Turning to `CCC(C)NC(=O)C1CCC(=O)N1Cc1ccc(C)cc1` (stereo not given), the inhibition was 3.49%. With `NS(=O)(=O)c1ccc(CNC(=O)c2cccc(Oc3ccccc3)c2)cc1`, the inhibition is 10.4%.
